In ChEMBL document CHEMBL2331371, “Natural products inspired synthesis of neuroprotective agents against H₂O₂-induced cell death” (Bioorg Med Chem Lett, 2013) one finds Activity and inhibition data, which are given here for 6 compounds.

Molecules are shown by their SMILES. The source made the active and inactive calls. The rule behind the calls is not given here.

The subject of test [1] is PC-12. The test is described as follows: Effect on Na+/K+ ATPase activity in rat PC12 cells assessed as inorganic phosphate liberation using ATP as substrate at 50 uM after 1 hr by colorimetric analysis. Type of test: cell-based. Summed up: (§1)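 Adherent PC12 cells exposed 1 h to 50 µM compound, either alone or together with 100 µM H2O2, then harvested. ATPase assayed in two parallel runs, total and ouabain-insensitive. Inorganic phosphate formed in 30 min quantified colorimetrically; Na+/K+-ATPase activity taken as the difference without versus with ouabain. Triplicate experiments; means ± SEM, Student t-test.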

In test [2] the test system is PC-12. The experiment in a line: Neuroprotective activity against H2O2-induced oxidative stress in rat PC12 cells assessed as increase in cell viability treated for 6 hrs prior to H2O2 addition measured after 18 hrs by Synergy Hybrid H1 reader analysis. Type of test: functional, cell-based. Summed up: (§2)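 PC12 cells pretreated 6 h with compound at 0.1, 1, 10, 50, 100 or 150 µM, then challenged with 100 µM H2O2 for a further 18 h. Untreated cells served as 100% survival. Cells harvested for viability assay. Triplicates with three separate culture batches; means ± SEM, Student t-test, p<0.05.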

Test [3] has as its system PC-12. The test is described as follows: Neuroprotective activity against H2O2-induced oxidative stress in rat PC12 cells assessed as increase in cell viability at 0.1 to 10 uM treated for 6 hrs prior to H2O2 addition measured after 18 hrs by Synergy Hybrid H1 reader analysis. Type of test: functional, cell-based. The gist of the method: as §2
In test [4] the test system is PC-12. The test is described as follows: Inhibition of H2O2-induced decrease in Na+/K+ ATPase activity in rat PC12 cells assessed as increase in inorganic phosphate liberation using ATP as substrate at 50 uM after 1 hr by colorimetric analysis in presence H2O2. The class given is cell-based. Summed up: as §1
For test [5], the system named is PC-12. The experiment in a line: Neuroprotective activity against H2O2-induced oxidative stress in rat PC12 cells assessed as increase in cell viability at 0.1 to 150 uM treated for 6 hrs prior to H2O2 addition measured after 18 hrs by Synergy Hybrid H1 reader analysis. The class given is functional, cell-based. The gist of the method:
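PC12 cells pretreated 6 h with test agent (0.1, 1, 10, 50, 100, 150 µM), then 100 µM H₂O₂ added for a further 18 h. Untreated cells set as 100% survival; H₂O₂-only cells as injury control. Cells then harvested for viability assay. Triplicate runs over three separate culture batches; means ± SEM, Student t-test, p < 0.05.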

As for `C[C@]12CCCC[C@@]1(O)C(=O)C=C2c1ccoc1`, the outcome in test [1] was inactive. Further, in test [2], the Activity result was “Dose-dependent effect”. For the same compound, the outcome in test [3] was Active.

In the case of `C[C@]12CCCC[C@@]1(O)OC(=O)C=C2c1ccoc1`, the inhibition result in test [4] is “Active”. Further, the outcome in test [1] was inactive. The Activity entry in test [2] is “Dose-dependent effect”.

In the case of `C[C@]12CCCC[C@@]1(O)C(=O)C[C@H]2c1ccco1`, in test [4], the inhibition entry is “Active”. Besides, the result in test [1] was inactive. Further, the Activity result in test [2] was “Dose-dependent effect”.

As to `C[C@]12CCCC[C@@]1(O)C(=O)C=C2c1ccco1`, the inhibition entry in test [4] is “Active”. The outcome in test [1] was inactive. In addition, in test [5], the result was Active.

As for `C[C@]12CCCC[C@H]1C(=O)C=C2c1ccoc1`, in test [4], the inhibition result is “Active”. Further, in test [1], the outcome was inactive. The Activity entry in test [2] is “Dose-dependent effect”. Moreover, in test [3], the outcome was Active.

For the compound `C[C@]12CCCC[C@@]1(O)C(=O)CC2c1ccoc1` (single isomer, unassigned), in test [1], the outcome was inactive. Also, in test [5], the result was Active.
